As usually defined, the pIC50 is the negative decadic logarithm of the IC50, by convention in mol/L.

Our source for the IC50 and Activity values is ChEMBL document CHEMBL1806386, “Antiproliferative activity of aroylacrylic acids. Structure-activity study based on molecular interaction fields” (Eur J Med Chem, 2011).

pIC50: −log10 of the molar value.

The test system of test [1] is HeLa. The test is described as follows: Antiproliferative activity against human HeLa cells assessed as inhibition of cell survival after 72 hrs by MTT method. In kind it is functional, cell-based. The gist of the method:
(§1)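 HeLa (2000 cells/well) or LS174 (5000 cells/well) seeded in RPMI-1640 with 10% FBS, 3 mmol/L L-glutamine, 25 mM Hepes, pH 7.2; five concentrations added after 20 h from 10 mM DMSO stocks, each in triplicate. MTT 72 h after dosing, 4 h at 37 °C, SDS solubilization, A570 next day. Blank-subtracted survival vs control; IC50 is the mean of three experiments.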
For orientation: Tetrazolium assays rely on reduction of a dye to a coloured formazan, in cell work by metabolically active cells.

The subject of test [2] is K562. Description: Antiproliferative activity against human K562 cells assessed as inhibition of cell survival after 72 hrs by MTT method. It counts as functional, cell-based. To be noted: K562, 72 h. The gist of the method: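 K562 grown in suspension at 3000 cells/well in RPMI-1640 with 10% FBS, 3 mmol/L L-glutamine, 25 mM Hepes, pH 7.2. Five concentrations added 2 h after seeding from 10 mM DMSO stocks, in triplicate. MTT read 72 h later, SDS solubilization, A570. IC50 taken from blank-subtracted survival relative to control, mean of three experiments.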

The nature of test [3]: Antiproliferative activity against human LS 174T cells assessed as inhibition of cell survival after 72 hrs by MTT method. It counts as functional, cell-based. The conditions noted are these: LS174T. The gist of the method:
as §1

Test [4] concerns HeLa. Description: Cell cycle arrest in human HeLa cells assessed as accumulation at S phase at 2 times IC50 after 48 hrs using propidium iodide staining by flow cytometry (reference value: 20.14%). It counts as functional. The gist of the method:
(§2)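 HeLa cells, 5×10⁵ per aliquot, treated at two times the 72 h IC50 for 24, 48 or 72 h alongside untreated controls. Fixed in 70% ethanol on ice for one week, given RNase A at 37 °C for 30 min, then PI for at least 30 min. Flow cytometry with 488 nm excitation, FL2 at 585/42 nm, doublets excluded, 20,000 events per sample.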
On the technique in general: In flow cytometry, cells or beads pass a laser one at a time.

The subject of test [5] is HeLa. The test is described as follows: Cell cycle arrest in human HeLa cells assessed as accumulation at G1 phase at 2 times IC50 after 24 hrs using propidium iodide staining by flow cytometry (reference value: 46.78%). It counts as functional. The essentials:
as §2

Test [6] deals with HeLa. The test is described as follows: Cell cycle arrest in human HeLa cells assessed as accumulation at G1 phase at 2 times IC50 after 72 hrs using propidium iodide staining by flow cytometry (reference value: 49.90%). It counts as functional. The gist of the method:
as §2

In test [7] the test system is HeLa. The test is described as follows: Cell cycle arrest in human HeLa cells assessed as accumulation at G1 phase at 2 times IC50 after 48 hrs using propidium iodide staining by flow cytometry (reference value: 51.32%). In kind it is functional. The gist of the method:
as §2

Test [8] concerns HeLa. Description: Cell cycle arrest in human HeLa cells assessed as accumulation at S phase at 2 times IC50 after 24 hrs using propidium iodide staining by flow cytometry (reference value: 24.47%). It counts as functional. The essentials: as §2
Test [9] relates to HeLa. The test is described as follows: Cell cycle arrest in human HeLa cells assessed as accumulation at G2/M phase cell at 2 times IC50 after 72 hrs using propidium iodide staining by flow cytometry (reference value: 17.57%). It counts as functional. The essentials: as §2
In test [10] the test system is HeLa. The test is described as follows: Cell cycle arrest in human HeLa cells assessed as accumulation at S phase at 2 times IC50 after 72 hrs using propidium iodide staining by flow cytometry (reference value: 22.53%). In kind it is functional. The gist of the method:
as §2

Test [11] has as its system HeLa. Description: Cell cycle arrest in human HeLa cells assessed as accumulation at sub-G1 phase at 2 times IC50 after 48 hrs using propidium iodide staining by flow cytometry (reference value: 6.87%). It counts as functional. The gist of the method: as §2
Test [12] has as its system HeLa. The test is described as follows: Cell cycle arrest in human HeLa cells assessed as accumulation at sub-G1 phase at 2 times IC50 after 24 hrs using propidium iodide staining by flow cytometry (reference value: 3.34%). In kind it is functional. The gist of the method:
as §2

Test [13] deals with HeLa. Description: Cell cycle arrest in human HeLa cells assessed as accumulation at G2/M phase cell at 2 times IC50 at 2 times IC50 after 48 hrs using propidium iodide staining by flow cytometry (reference value: 22.05%). It counts as functional. The gist of the method:
as §2

Test [14] relates to HeLa. The test is described as follows: Cell cycle arrest in human HeLa cells assessed as accumulation at sub-G1 phase at 2 times IC50 after 72 hrs using propidium iodide staining by flow cytometry (reference value: 9.85%). In kind it is functional. The gist of the method:
as §2

For test [15], the system named is HeLa. Description: Cell cycle arrest in human HeLa cells assessed as accumulation at G2/M phase at 2 times IC50 after 24 hrs using propidium iodide staining by flow cytometry (reference value: 25.97%). It counts as functional. The essentials:
as §2

Consider `O=C(O)/C=C/C(=O)c1ccccc1`, for which the results for the pIC50 in [1], in test [2] and in [3] were 4.51, 4.52 and 4.34, respectively.

Consider `CCc1ccc(C(=O)/C=C/C(=O)O)cc1`, for which the pIC50 in [1] is 4.56; in test [2], 5.26; in [3] it was 4.68.

For `CC(C)c1ccc(C(=O)/C=C/C(=O)O)cc1`, the values for the pIC50 in test [1], in test [2] and in [3] were 5.31, 5.25 and 4.59, respectively.

`CCCCc1ccc(C(=O)/C=C/C(=O)O)cc1`: the pIC50 is 5.32 in test [1], 5.31 in test [2] and 5.17 in test [3].

Regarding `CC(C)(C)c1ccc(C(=O)/C=C/C(=O)O)cc1`, the pIC50 in test [1] is 5.29; in [2], 5.36; in [3] it was 5.06.

As to `CCCCCCCCCCCCc1ccc(C(=O)/C=C/C(=O)O)cc1`, the results for the pIC50 in test [1], in [2] and in test [3] were 5.24, 5.40 and 5.11, respectively.

`Cc1ccc(C(=O)/C=C/C(=O)O)c(C)c1`: the results for the pIC50 in [1], in test [2] and in [3] were 5.22, 5.27 and 5.15, respectively.

For the molecule `Cc1ccc(C)c(C(=O)/C=C/C(=O)O)c1`, the pIC50 was 5.10 in test [1], 5.23 in test [2] and 4.66 in test [3].

Regarding `Cc1ccc(C(=O)/C=C/C(=O)O)cc1C`, the pIC50 in test [1] was 5.14; in test [2], 5.25; in test [3], 4.92.

As for `O=C(O)/C=C/C(=O)c1ccc2c(c1)CCCC2`, the results for the pIC50 in [1], in test [2] and in [3] were 5.15, 5.25 and 4.75, respectively.

Consider `CCc1ccc(C(C)C)cc1C(=O)/C=C/C(=O)O`, for which the results for the pIC50 in test [1], in test [2] and in [3] were 5.31, 5.87 and 5.23, respectively.

With `CC(C)c1ccc(C(=O)/C=C/C(=O)O)c(C(C)C)c1`, the pIC50 in test [1] is 5.39; in test [2], 5.33; in test [3], 5.27.

`CC(C)c1ccc(C(C)C)c(C(=O)/C=C/C(=O)O)c1`: the pIC50 is 5.32 in test [1], 5.48 in test [2] and 5.21 in test [3].

As for `CCc1cc(CC)c(C(=O)/C=C/C(=O)O)c(CC)c1`, the pIC50 was 5.19 in test [1], 5.40 in test [2] and 5.14 in test [3].

As for `CC(C)c1cc(C(C)C)c(C(=O)/C=C/C(=O)O)c(C(C)C)c1`, the pIC50 in test [1] was 5.21; in [2] it was 5.33; in test [3], 5.08.

Regarding `CCc1c(C(=O)/C=C/C(=O)O)cc(C(C)C)cc1C(C)C`, the values for the pIC50 in test [1], in test [2] and in test [3] were 5.12, 5.29 and 4.91, respectively.

Regarding `Cc1cc(C2CCCCC2)c(C)cc1C(=O)/C=C/C(=O)O`, the pIC50 in test [1] is 5.62; in test [2], 5.37; in [3], 5.18.

With `O=C(O)/C=C/C(=O)c1cc(C2CCCCC2)ccc1C1CCCCC1`, the Activity is on record as 31.66% in [4]; 39.98% in test [5]; 38.3% in [6]; 36.94% in test [7]; 32.67% in test [8]; 16.57% in [9]. In addition, the Activity is listed as 24.2% in test [10]; 15.79% in test [11]; 12.64% in [12]; 16.73% in test [13]; 21.71% in test [14]; 15.36% in test [15]. Moreover, the figures for the pIC50 in test [1], in test [2] and in [3] were 5.90, 5.48 and 5.37, respectively.

For `Cc1ccc(C(=O)/C=C/C(=O)O)c(Cl)c1`, the pIC50 in [1] was 5.12; in test [2] it was 4.84; in test [3], 4.56.

In the case of `O=C(O)/C=C/C(=O)c1ccc(F)cc1`, the pIC50 in test [1] was 4.55; in test [2], 4.77; in [3], 4.47.

On to `O=C(O)/C=C/C(=O)c1ccc(Cl)cc1`, for which the pIC50 is 4.59 in test [1], 4.66 in test [2] and 4.54 in test [3].

For the molecule `O=C(O)/C=C/C(=O)c1ccc(Br)cc1`, the pIC50 is 4.73 in test [1], 4.95 in test [2] and 4.57 in test [3].

On to `O=C(O)/C=C/C(=O)c1ccc(Cl)cc1Cl`, for which the pIC50 in test [1] is 4.20; in test [2] it was 4.23; in test [3] it was under 4.00.

As to `COc1ccc(C(=O)/C=C/C(=O)O)cc1`, the pIC50 in test [1] was 4.56; in test [2], 4.91; in [3], 4.46.

As to `COc1ccc(C(=O)/C=C/C(=O)O)c(OC)c1OC`, the pIC50 in test [1] was 4.02; in [2] it was under 4.00; in test [3], under 4.00.

Regarding `Cc1ccc(C(=O)/C=C/C(=O)O)cc1`, the pIC50 was 5.12 in test [1], 5.04 in [2] and 4.55 in [3].

On to `O=C(O)/C=C/C(=O)c1ccc(Cl)c(Cl)c1`, for which the pIC50 in test [1] was 4.55; in [2], 4.64; in [3] it was 4.49.
